In ChEMBL document CHEMBL1177701, “Synthesis, biological evaluation, and structure-activity relationships of dithiolethiones as inducers of cytoprotective phase 2 enzymes” (J Med Chem, 2010):
The source made the active and inactive calls. The calls are words filed in the database; no cut-off is given here.

Assays:
[1] = target: T1, Nuclear factor erythroid 2-related factor 2 (Rattus norvegicus) (UniProt O54968); assay: Induction of Nrf in wild type rat NBT2 cells at 25 uM after 24 hrs Western blot analysis; type: functional, cell-based
T1 sequence (whole entry): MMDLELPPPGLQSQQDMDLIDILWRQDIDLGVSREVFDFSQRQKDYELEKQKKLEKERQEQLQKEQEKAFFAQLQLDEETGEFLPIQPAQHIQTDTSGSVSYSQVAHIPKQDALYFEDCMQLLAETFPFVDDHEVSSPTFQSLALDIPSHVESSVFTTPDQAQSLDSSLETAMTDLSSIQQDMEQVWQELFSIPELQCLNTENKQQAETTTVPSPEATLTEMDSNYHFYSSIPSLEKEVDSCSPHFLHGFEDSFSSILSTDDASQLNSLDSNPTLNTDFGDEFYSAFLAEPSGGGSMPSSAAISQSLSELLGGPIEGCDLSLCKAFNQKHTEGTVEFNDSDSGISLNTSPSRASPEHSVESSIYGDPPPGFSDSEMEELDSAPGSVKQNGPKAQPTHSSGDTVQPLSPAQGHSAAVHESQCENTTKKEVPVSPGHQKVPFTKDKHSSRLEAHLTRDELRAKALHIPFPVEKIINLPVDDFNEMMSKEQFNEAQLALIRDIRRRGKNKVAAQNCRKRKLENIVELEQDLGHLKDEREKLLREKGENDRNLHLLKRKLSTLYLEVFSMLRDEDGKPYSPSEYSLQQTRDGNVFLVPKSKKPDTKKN
How it was run: (§1)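 NBT-II cells transfected with Nrf2 stealth RNAi or control RNAi (0.584 nmol per dish, lipofectamine 2000) for 48 h. Then treated with compound at 25 µM or vehicle for 24 h, with 0.1% DMSO final. Lysates analyzed by Western blot for Nrf2, GCL, GST-α, GST-μ and NQO1, with GAPDH as loading control.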

[2] = target: T1, Nuclear factor erythroid 2-related factor 2 (Rattus norvegicus); assay: Induction of Nrf-mediated NQO1 protein expression in wild type rat NBT2 cells at 25 uM after 24 hrs Western blot analysis; type: functional, cell-based; how it was run: as §1
Rattus norvegicus [3] = assay: Ex vivo induction GST-mu protein expression in Sprague-Dawley rat bladder at 7.5 umol/kg/day, po for 10 days measured on day 11 by Western blot analysis; type: functional, organism-based
How it was run: (§2)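 Female Sprague-Dawley rats, 3 per group, gavaged once daily with compound at 7.5 µmol/kg or soya oil vehicle for 10 days. Killed on day 11. Bladder homogenized in 10 mM Tris-HCl pH 7.4, 0.25 M sucrose, 1 mM PMSF, 1 µg/ml leupeptin. 25-40 µg protein run by SDS-PAGE, then Western blot, with GAPDH as loading control.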

[4] = target: T1, Nuclear factor erythroid 2-related factor 2 (Rattus norvegicus); assay: Induction of Nrf-mediated GCL protein expression in wild type rat NBT2 cells at 25 uM after 24 hrs Western blot analysis; type: functional, cell-based; how it was run: as §1
Rattus norvegicus [5] = assay: Ex vivo induction of NQO1 in Sprague-Dawley rat ileum at 7.5 umol/kg/day, po for 10 days measured on day 11 relative to control; type: functional
How it was run: (§3)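 Organs taken from the same rats used for the bladder study: female Sprague-Dawley, compound at 7.5 µmol/kg/day by gavage or soya oil for 10 days, killed on day 11. GI contents rinsed out under cold water and tissues stored at −80°C. Homogenized in 0.2% Triton X-100 and centrifuged. Supernatant NQO1 activity measured by the Ernster method, expressed as treated/control.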

NBT2 [6] = assay: Induction of GCL protein expression in rat NBT2 cells at 25 to 50 uM after 24 hrs by Western blot analysis; type: functional, cell-based
How it was run: (§4)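 NBT-II rat bladder carcinoma cells grown in MEM with 10% FBS. Plated overnight, then exposed to compound at 25 or 50 µM for 24 h, with 0.1% DMSO final. Cells trypsinized, lysed with 1 mM PMSF and sonicated. 25-40 µg protein taken for Western blot, GAPDH as loading control. At least two experiments.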

Rattus norvegicus [7] = assay: Ex vivo induction of NQO1 in Sprague-Dawley rat jejunum at 7.5 umol/kg/day, po for 10 days measured on day 11 relative to control; type: functional; how it was run: as §3
NBT2 [8] = assay: Induction of Nrf protein expression in Nrf gene knockout rat NBT2 cells at 25 uM after 24 hrs Western blot analysis; type: functional, cell-based; how it was run: as §1
Rattus norvegicus [9] = assay: Ex vivo induction of NQO1 in Sprague-Dawley rat colon at 7.5 umol/kg/day, po for 10 days measured on day 11 relative to control; type: functional; how it was run: as §3
NBT2 [10] = assay: Induction of GST-mu protein expression in rat NBT2 cells after 24 hrs by Western blot analysis; type: functional, cell-based; how it was run: as §4
NBT2 [11] = assay: Induction of NQO1 protein expression in rat NBT2 cells after 24 hrs by Western blot analysis; type: functional, cell-based; how it was run: as §4
NBT2 [12] = assay: Induction of GCL protein expression in Nrf gene knockout rat NBT2 cells at 25 uM after 24 hrs Western blot analysis; type: functional, cell-based; how it was run: as §1
Rattus norvegicus [13] = assay: Ex vivo induction of NQO1 in Sprague-Dawley rat duodenum at 7.5 umol/kg/day, po for 10 days measured on day 11 relative to control; type: functional; how it was run: as §3
Rattus norvegicus [14] = assay: Ex vivo induction of NQO1 in Sprague-Dawley rat lung at 7.5 umol/kg/day, po for 10 days measured on day 11 relative to control; type: functional; how it was run: as §3
NBT2 [15] = assay: Induction of GST-mu protein expression in Nrf gene knockout rat NBT2 cells at 25 uM after 24 hrs Western blot analysis; type: functional, cell-based; how it was run: as §1
Rattus norvegicus [16] = assay: Ex vivo induction of NQO1 in Sprague-Dawley rat bladder at 7.5 umol/kg/day, po for 10 days measured on day 11 relative to control; type: functional
How it was run: (§5)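 Female Sprague-Dawley rats, 6 per group, gavaged with compound at 7.5 µmol/kg/day or soya oil for 10 days and killed on day 11. Bladder homogenized in ice-cold 0.2% Triton X-100 and cleared by centrifugation. NQO1 activity measured by the Ernster method, GST by the Habig method. Reported as treated/control mean ± SEM, ANOVA with Student-Newman-Keuls test.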

Rattus norvegicus [17] = assay: Ex vivo induction of GST in Sprague-Dawley rat bladder at 7.5 umol/kg/day, po for 10 days measured on day 11 relative to control; type: functional; how it was run: as §5
NBT2 [18] = assay: Induction of GST-alpha protein expression in Nrf gene knockout rat NBT2 cells at 25 uM after 24 hrs Western blot analysis; type: functional, cell-based; how it was run: as §1
Rattus norvegicus [19] = assay: Ex vivo induction GST-alpha protein expression in Sprague-Dawley rat bladder at 7.5 umol/kg/day, po for 10 days measured on day 11 by Western blot analysis; type: functional, organism-based; how it was run: as §2
[20] = target: T1, Nuclear factor erythroid 2-related factor 2 (Rattus norvegicus); assay: Induction of Nrf-mediated GST-alpha protein expression in wild type rat NBT2 cells at 25 uM after 24 hrs Western blot analysis; type: functional, cell-based; how it was run: as §1
NBT2 [21] = assay: Induction of GST-pi protein expression in rat NBT2 cells at 25 to 50 uM after 24 hrs by Western blot analysis; type: functional, cell-based; how it was run: as §4
Rattus norvegicus [22] = assay: Ex vivo induction of NQO1 in Sprague-Dawley rat stomach at 7.5 umol/kg/day, po for 10 days measured on day 11 relative to control; type: functional; how it was run: as §3
Rattus norvegicus [23] = assay: Ex vivo induction of NQO1 in Sprague-Dawley rat kidney at 7.5 umol/kg/day, po for 10 days measured on day 11 relative to control; type: functional; how it was run: as §3
Rattus norvegicus [24] = assay: Ex vivo induction GST-pi protein expression in Sprague-Dawley rat bladder at 7.5 umol/kg/day, po for 10 days measured on day 11 by Western blot analysis; type: functional, organism-based; how it was run: as §2
Rattus norvegicus [25] = assay: Ex vivo induction GCL protein expression in Sprague-Dawley rat bladder at 7.5 umol/kg/day, po for 10 days measured on day 11 by Western blot analysis; type: functional, organism-based; how it was run: as §2
Rattus norvegicus [26] = assay: Ex vivo induction of NQO1 in Sprague-Dawley rat liver at 7.5 umol/kg/day, po for 10 days measured on day 11 relative to control; type: functional; how it was run: as §3
NBT2 [27] = assay: Induction of GST-alpha protein expression in rat NBT2 cells after 24 hrs by Western blot analysis; type: functional, cell-based; how it was run: as §4
NBT2 [28] = assay: Induction of NQO1 protein expression in Nrf gene knockout rat NBT2 cells at 25 uM after 24 hrs Western blot analysis; type: functional, cell-based; how it was run: as §1
[29] = target: T1, Nuclear factor erythroid 2-related factor 2 (Rattus norvegicus); assay: Induction of Nrf-mediated GST-mu protein expression in wild type rat NBT2 cells at 25 uM after 24 hrs Western blot analysis; type: functional, cell-based; how it was run: as §1

SMILES: COC(=O)c1cssc1=S
- Activity [1]: Active
- Activity [2]: Active
- Activity (Rattus norvegicus [3]): Active
- Activity [4]: Active
- fold change (FC) (Rattus norvegicus [5]): 0.95
- Activity (NBT2 [6]): Active
- fold change (FC) (Rattus norvegicus [7]): 1.13
- Activity (NBT2 [8]): inactive
- fold change (FC) (Rattus norvegicus [9]): 0.89
- Activity (NBT2 [10]): Dose-dependent effect
- Activity (NBT2 [11]): Dose-dependent effect
- Activity (NBT2 [12]): inactive
- fold change (FC) (Rattus norvegicus [13]): 1.17
- fold change (FC) (Rattus norvegicus [14]): 1.07
- Activity (NBT2 [15]): inactive
- fold change (FC) (Rattus norvegicus [16]): 5.05
- fold change (FC) (Rattus norvegicus [17]): 2.69
- Activity (NBT2 [18]): inactive
- Activity (Rattus norvegicus [19]): Active
- Activity [20]: Active
- Activity (NBT2 [21]): inactive
- fold change (FC) (Rattus norvegicus [22]): 2.36
- fold change (FC) (Rattus norvegicus [23]): 1.45
- Activity (Rattus norvegicus [24]): inactive
- Activity (Rattus norvegicus [25]): Active
- fold change (FC) (Rattus norvegicus [26]): 1.07
- Activity (NBT2 [27]): Dose-dependent effect
- Activity (NBT2 [28]): inactive
- Activity [29]: Active
